Experimental data collected from several papers.
Protocols differ between the studies behind these lines.
Cell line: HeLa
Effect on: cell growth or viability

| SMILES | method | time | IC50 [µM] |
| --- | --- | --- | --- |
| COc1cccc(-c2cc(NCc3ccc4c(c3)OCO4)nc(N)n2)c1 | CCK-8 | 72 h | 0.188 |
| O=C(Cn1cc(COc2ncnc3[nH]cnc23)nn1)Nc1ccc([N+](=O)[O-])cc1 | MTT | – | 10.4 |
| Cc1sc2c(c1C)C(c1ccc(Cl)cc1)=N[C@@H](CC(=O)NCCCCNC(=O)COc1cccc3c1C(=O)N(C1CCC(=O)NC1=O)C3=O)c1nnc(C)n1-2 (some centres unmarked) | CCK-8 | 72 h | > 10 |
| CC(C)CNC(=S)N/N=C/c1cccc2cc3ccccc3nc12 | MTT | 48 h | 25.5 |
| Cc1n(CCC(C)C)c2ccccc2[n+]1Cc1cc(OCCC(C)C)c2ccccc2c1OCCC(C)C | MTT | 24 h | 7.6 |
| COc1ccc(NC(=S)N/N=C/c2cccc3cc4ccccc4nc23)cc1 | MTT | 48 h | 14.8 |
| CC(C)CCOc1cc(C(=O)C[n+]2ccn(CCC(C)C)c2)c(OCCC(C)C)c2ccccc12 | MTT | 24 h | 10.1 |
| COc1cccc2c1C(=O)c1c(O)c3c(c(O)c1C2=O)C[C@@](O)(C(=O)CO)C[C@@H]3O[C@H]1C[C@H](N)[C@H](O)[C@H](C)O1 | MTT | 75 h | 0.27 |
| COc1cccc2c1C(=O)c1c(O)c3c(c(O)c1C2=O)C[C@@](O)(C(=O)CO)C[C@@H]3O[C@H]1C[C@H](N)[C@H](O)[C@H](C)O1 | – | – | 0.03 |
| CNC(=S)N/N=C/c1cccc2cc3ccccc3nc12 | MTT | 48 h | 21.8 |
| CC(C)CCOc1cc(C(=O)C[n+]2cn(Cc3ccccc3)c3ccccc32)c(OCCC(C)C)c2ccccc12 | MTT | 24 h | 14.8 |
| Fc1ccc(NC(=S)N/N=C/c2cccc3cc4ccccc4nc23)cc1 | MTT | 48 h | 18.4 |
| CN(C)c1cccc(Nc2nc(-c3ccncc3)nc3c2CNCC3)c1 | MTT | – | 32.4 |
| CC(C)CCOc1cc(C(=O)C[n+]2cn(C)c3ccccc32)c(OCCC(C)C)c2ccccc12 | MTT | 24 h | 13.9 |
| CN(C)C1CCc2[nH]c3c(C(N)=O)ccc(-c4ccccc4Cl)c3c2C1 (centres unmarked) | – | – | 0.19 |
| Fc1ccccc1Nc1nc(-c2ccncc2)nc2c1CNCC2 | MTT | – | > 100 |
| Cc1ccc(NC(=O)Cn2cc(COc3ncnc4[nH]cnc34)nn2)c(C)c1 | MTT | – | 21.4 |
| CC(C)CCn1c[n+](CC(=O)c2cc(OC(C)C)c3ccccc3c2OC(C)C)c2ccccc21 | MTT | 24 h | 12.9 |
| CC(=O)O[C@H]1C(=O)[C@@]2(C)[C@H]([C@H](OC(=O)c3ccccc3)[C@]3(O)C[C@H](OC(=O)[C@H](O)[C@@H](NC(=O)c4ccccc4)c4ccccc4)C(C)=C1C3(C)C)[C@]1(OC(C)=O)CO[C@@H]1C[C@@H]2O | MTT | 48 h | 15.8 |
| CC(C)CCOc1cc(C[n+]2c(-c3ccc(F)cc3)n(CCC(C)C)c3ccccc32)c(OCCC(C)C)c2ccccc12 | MTT | 24 h | 9.4 |
| Cc1cccc(NC(=O)Cn2cc(COc3ncnc4[nH]cnc34)nn2)c1 | MTT | – | 28.6 |
| CC(C)CCOc1cc(C[n+]2cn(CCC(C)C)c3cc(Br)c(Br)cc32)c(OCCC(C)C)c2ccccc12 | MTT | 24 h | 7.2 |
| CCC(=CCc1c(O)cc2c(c1O)C(=O)C[C@@H](c1ccccc1O)O2)CC | MTT | 48 h | 51.3 |
| COc1cccc(NC(=S)N/N=C/c2cccc3cc4ccccc4nc23)c1 | MTT | 48 h | 46.8 |
| [Cl-].[Li+] | MTT | – | > 10000 |
| CC(=O)O[C@@]12CO[C@@H]1C[C@H](O)[C@@]1(C)C(=O)[C@H](O)C3=C(C)[C@@H](OC(=O)[C@H](O)[C@@H](NC(=O)OC(C)(C)C)c4ccccc4)C[C@@](O)([C@@H](OC(=O)c4ccccc4)[C@H]21)C3(C)C | MTT | 48 h | 60.7 |
| CCC(=CCc1c(O)cc2c(c1O)C(=O)CC(c1ccc(O)cc1)O2)CC (stereo in doubt) | MTT | – | 19.1 |
| COc1ccc(-c2n(CCC(C)C)c3ccccc3[n+]2Cc2cc(OCCC(C)C)c3ccccc3c2OCCC(C)C)cc1 | MTT | 24 h | 10.9 |
| O=C(Cn1cc(COc2ncnc3[nH]cnc23)nn1)Nc1ccc(O)cc1 | MTT | – | 17.6 |
